Laboratory results taken from ChEMBL document CHEMBL1132171, “Synthesis and antitumor activity of novel thioester derivatives of leinamycin” (J Med Chem, 1999).

Legend:
Mus musculus [1] = experiment: In vivo antitumor activity against sarcoma 180 infected mice was determined as treated versus control of tumor volume; assay type: functional
In short: (§1)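 ddY mice given sarcoma 180 cells in the axillary region on day 0. Single iv dose on day 1. Tumor volume expressed as treated/control ratio. Optimal dose reported.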

[2] = Half-life determined by HPLC ([…]); assay type: ADME
In short: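 Stability read by HPLC at 330 nm. Compound at 20 μg/mL in pH 7 phosphate buffer/acetonitrile (4:1), 37 °C, half-life derived.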

HeLa = experiment: In vitro antiproliferative activity against HeLa S3 cells; assay type: functional, cell-based; conditions: Homo sapiens
In short: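 HeLa S3 cells precultured 24 h in 96-well plates, then exposed to compound for 72 h. Growth inhibition read on day 4 by neutral red dye uptake.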

Mus musculus [3] = experiment: Optimal dose for in vivo antitumor activity against sarcoma 180 infected mice; assay type: functional; in short: as §1

Row | Structure (SMILES) | T/C (Mus musculus [1]) | half-life [2] | IC50 (HeLa) | OD (Mus musculus [3])
1 | COCO[C@@H]1/C=C(\C)CC[C@]2([C@@](C)(O)C(=O)SCc3oc(=O)oc3C)CC(=O)N([C@H](C)c3nc(cs3)C=C/C=C/C1=O)[S+]2[O-] (stereo not given in full) | 0.58 | 24 h | 0.17 nM | 2 mg/kg
2 | CCOC(=O)CSC(=O)[C@](C)(O)[C@@]12CC/C(C)=C/[C@@H](O)C(=O)/C=C/C=Cc3csc(n3)[C@@H](C)N(C(=O)C1)[S+]2[O-] (stereo not given in full) | 0.98 | > 24 h | 1300 nM | 16 mg/kg
3 | CC(=O)O[C@@H]1/C=C(\C)CC[C@]2([C@@](C)(O)C(=O)SCc3oc(=O)oc3C)CC(=O)N([C@H](C)c3nc(cs3)C=C/C=C/C1=O)[S+]2[O-] (stereo not given in full) | 0.38 | 24 h | 3.9 nM | 2 mg/kg
4 | COC1(O[C@@H]2/C=C(\C)CC[C@]3([C@@](C)(O)C(=O)SCc4oc(=O)oc4C)CC(=O)N([C@H](C)c4nc(cs4)/C=C/C=C/C2=O)[S+]3[O-])CCOCC1 (stereo not given in full) | 0.25 | 18 h | 1.4 nM | 8 mg/kg
5 | C/C1=C\[C@@H](O)C(=O)/C=C/C=Cc2csc(n2)[C@@H](C)N2C(=O)C[C@@]([C@@](C)(O)C(=O)SCc3oc(=O)oc3C)(CC1)[S+]2[O-] (stereo not given in full) | 0.67 | 16 h | 4.6 nM | 2 mg/kg
6 | CSC(=O)[C@](C)(O)[C@@]12CC/C(C)=C/[C@@H](O)C(=O)/C=C/C=Cc3csc(n3)[C@@H](C)N(C(=O)C1)[S+]2[O-] (stereo not given in full) | 0.94 | 18 h | 830 nM | 16 mg/kg
7 | C/C1=C\[C@@H](O)C(=O)/C=C/C=C\c2csc(n2)[C@@H](C)NC(=O)C[C@@]2(CC1)[S+]([O-])SC(=O)[C@]2(C)O (stereo not given in full) [LEINAMYCIN] | 0.49 | 6 h |  | 2 mg/kg
8 | C/C1=C\[C@@H](O[C@@H]2CCCCO2)C(=O)/C=C/C=C/c2csc(n2)[C@@H](C)N2C(=O)C[C@@]([C@@](C)(O)C(=O)SCc3oc(=O)oc3C)(CC1)[S+]2[O-] (stereo not given in full) | 0.26 | 30 h | 0.67 nM | 8 mg/kg
9 | C/C1=C\[C@@H](O[C@H]2CCCCO2)C(=O)/C=C/C=C/c2csc(n2)[C@@H](C)N2C(=O)C[C@@]([C@@](C)(O)C(=O)SCc3oc(=O)oc3C)(CC1)[S+]2[O-] (stereo not given in full) | 0.63 | 30 h | 2.4 nM | 8 mg/kg
